Measured values from different studies.
Lines come from different studies, so protocols differ.
Target: Ephrin type-A receptor 8 (EPHA8, Homo sapiens, UniProt P29322)
One construct used (P29322 1-1005): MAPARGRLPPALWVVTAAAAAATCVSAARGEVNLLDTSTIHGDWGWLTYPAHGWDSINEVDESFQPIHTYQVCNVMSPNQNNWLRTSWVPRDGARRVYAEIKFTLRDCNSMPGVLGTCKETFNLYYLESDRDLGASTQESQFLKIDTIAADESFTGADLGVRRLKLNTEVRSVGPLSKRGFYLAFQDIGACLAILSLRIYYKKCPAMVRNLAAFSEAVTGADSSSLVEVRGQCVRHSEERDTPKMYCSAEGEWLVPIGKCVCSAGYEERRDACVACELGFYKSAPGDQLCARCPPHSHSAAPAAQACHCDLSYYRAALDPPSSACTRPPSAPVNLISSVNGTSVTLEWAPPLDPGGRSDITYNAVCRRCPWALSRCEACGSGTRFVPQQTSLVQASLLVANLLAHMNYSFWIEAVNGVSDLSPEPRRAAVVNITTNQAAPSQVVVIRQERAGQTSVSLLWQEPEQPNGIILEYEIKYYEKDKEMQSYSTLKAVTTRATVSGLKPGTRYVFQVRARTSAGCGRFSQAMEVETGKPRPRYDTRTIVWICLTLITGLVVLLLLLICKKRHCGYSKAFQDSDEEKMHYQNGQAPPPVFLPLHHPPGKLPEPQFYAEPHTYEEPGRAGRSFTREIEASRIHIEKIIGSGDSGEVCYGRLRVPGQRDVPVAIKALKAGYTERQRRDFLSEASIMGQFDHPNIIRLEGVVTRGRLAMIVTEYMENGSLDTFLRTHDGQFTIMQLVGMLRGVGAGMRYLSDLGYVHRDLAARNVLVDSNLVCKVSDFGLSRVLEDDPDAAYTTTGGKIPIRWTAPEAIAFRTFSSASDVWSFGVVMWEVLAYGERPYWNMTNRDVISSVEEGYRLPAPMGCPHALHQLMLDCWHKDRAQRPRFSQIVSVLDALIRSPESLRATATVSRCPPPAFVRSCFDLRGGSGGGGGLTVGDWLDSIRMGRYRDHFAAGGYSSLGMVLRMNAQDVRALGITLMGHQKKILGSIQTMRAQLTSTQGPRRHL

| SMILES | assay | conditions | remaining binding |
| --- | --- | --- | --- |
| CC1=C(C#N)C(c2ccc3c(c2)c(NC(=O)c2ccccc2C)nn3C)C(C#N)=C(C)N1 | cell-free assay, competition with immobilised ligand | 1 µM | 100% |
| O=C(NCC1CCOCC1)c1n[nH]cc1NC(=O)c1c(F)cccc1F | binding, competition with immobilised ligand | 1 µM | 100% |
| COc1cnc(Nc2cccc(S(N)(=O)=O)c2)nc1N1CCN(c2ccccc2)C(=O)C1 | binding, competition with immobilised ligand | 1 µM | 100% |
| NS(=O)(=O)c1cc(NC(=O)C2(c3ccccc3Cl)CC2)ccc1Oc1cccc(Cl)c1 | cell-free assay, competition with immobilised ligand | 1 µM | 80% |
| O=C(c1ccc(Nc2ncc(Cl)c(-c3cc4ccccc4s3)n2)cc1)N1CCC(N2CCCC2)CC1 | binding, competition with immobilised ligand | 1 µM | 83% |
| C[C@H](c1ccnc(Nc2nc3ccc(-c4cc(N(C)C)ncn4)cc3[nH]2)c1)N1CCN(C(=O)CC(F)(F)F)CC1 | cell-free assay, competition with immobilised ligand | 0.1 µM | 100% |
| N[C@@H]1CCN(c2nccc(-c3cnn4ncccc34)n2)C1 | binding | 1 µM | 100% |
| O=C(c1ccc(Nc2nccc(-c3cc4ccccc4s3)n2)cc1)N1CCC(N2CCCC2)CC1 | binding, competition with immobilised ligand | 1 µM | 100% |
| CN(C)c1nccc(-c2cnc3ncccn23)n1 | binding | 1 µM | 79% |
| c1cncc(-c2cccc(Nc3nccc(NC4CCCCC4)n3)c2)c1 | binding, competition with immobilised ligand | 10 µM | 100% |
| O=C(c1ccc(Nc2ncc(Cl)c(-c3ccc(Cl)s3)n2)cc1)N1CCC(N2CCCC2)CC1 | binding, competition with immobilised ligand | 1 µM | 91% |
| CNC(=O)[C@@H]1CC[C@@H](n2c(-c3ccc4cnccc4c3)nc3ccc(C(=O)NCc4cccc(C(N)=O)c4)cc32)C1 | binding, competition with immobilised ligand | 1 µM | 91% |
| COc1cc(-c2cn(C3CCc4c(F)cccc4N(CC(F)(F)F)C3=O)nn2)ccc1-n1cnc(C)c1 (centres unmarked) | cell-free assay, competition with immobilised ligand | 1 µM | 100% |
| c1cnn2ncc(-c3ccnc(N4CCC45COC5)n3)c2c1 | binding | 1 µM | 89% |
| C[C@@H](c1ccc(-n2cnc3c(N)ncnc32)cc1)N1CCc2nn(C)c(Cc3ccccc3)c2C1=O | binding, competition with immobilised ligand | 0.1 µM | 63% |
| Cc1cnn2ncc(-c3ccnc(N(C)C)n3)c2c1 | binding | 1 µM | 99% |
| CC(=O)C1=C(C)N(c2cccc(C(F)(F)F)c2)C(=O)N[C@@H]1c1ccc(C#N)nc1 | cell-free assay, competition with immobilised ligand | 1 µM | 100% |
| COc1ncc2cc3ccccc3nc2c1C#N | cell-free assay, competition with immobilised ligand | 5 µM | 94% |
| CCOC(=O)c1cc2cc(-c3cc(C(=O)NCc4ccc(C(=O)O)cc4)nn3C)ccc2[nH]1 | cell-free assay, competition with immobilised ligand | 0.1 µM | 100% |
| CN(C)c1ncc(F)c(-c2cnn3ncccc23)n1 | binding | 1 µM | 100% |
